Assays:
[1] = unless converted into the ester form; previous study; cited from earlier work
[2] = system: TOPFlash luciferase reporter (three wild-type Tcf4 binding sites) in β-catenin activated HEK293 cells; assay: TOPFlash luciferase reporter assay; format: cell-based; conditions: 24 h
Method in brief: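 HEK293 cells were co-transfected with FuGENE 6, using 45 ng TOPFlash or FOPFlash reporter plus 135 ng pcDNA3.1-β-catenin. Cells were grown 24 h in DMEM with 10% FBS at 37 °C, then treated with test compound at various concentrations. After 24 h, luciferase activity was read by a dual-luciferase system, normalized, and compared with DMSO-treated cells. Triplicate; unpaired two-tailed t-test.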

[3] = molecular target: T1, β-catenin/Tcf PPI (human β-catenin residues 138–781 / fluorescein-labeled human Tcf4 residues 7–51) (Homo sapiens, UniProt P35222); format: binding
T1 sequence (P35222 138-781): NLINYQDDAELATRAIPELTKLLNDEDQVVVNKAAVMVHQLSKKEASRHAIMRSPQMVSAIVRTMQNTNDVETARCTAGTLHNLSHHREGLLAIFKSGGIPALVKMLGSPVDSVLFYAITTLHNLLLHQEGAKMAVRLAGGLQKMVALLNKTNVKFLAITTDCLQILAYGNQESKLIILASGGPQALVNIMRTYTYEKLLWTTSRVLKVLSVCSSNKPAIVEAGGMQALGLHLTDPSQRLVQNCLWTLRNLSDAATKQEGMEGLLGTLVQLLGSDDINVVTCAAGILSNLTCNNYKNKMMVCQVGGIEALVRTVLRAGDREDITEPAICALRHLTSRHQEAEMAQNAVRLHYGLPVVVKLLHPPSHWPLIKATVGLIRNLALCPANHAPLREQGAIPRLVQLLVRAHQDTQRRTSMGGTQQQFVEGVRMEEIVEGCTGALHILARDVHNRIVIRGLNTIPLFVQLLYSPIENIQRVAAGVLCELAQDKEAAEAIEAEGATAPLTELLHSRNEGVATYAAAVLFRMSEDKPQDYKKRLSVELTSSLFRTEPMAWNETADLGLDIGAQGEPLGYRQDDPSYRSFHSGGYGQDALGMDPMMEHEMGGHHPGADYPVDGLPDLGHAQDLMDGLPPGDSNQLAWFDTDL

SW480 cells = assay: HPLC–MS based cell bioavailability assay; format: in vitro ADME; conditions: for cell-bound concentration: 37 °C, 3 h incubation in 5 mL DMEM with 10% FBS, input concentration 25 μM
[4] = system: β-catenin/Tcf PPI in HCT116 cells; assay: Co-IP in HCT116 cells, β-catenin/Tcf; format: cell-based; conditions: HCT116 cells treated 24 h
[5] = system: β-catenin/E-cadherin PPI in HCT116 cells; assay: Co-IP in HCT116 cells, β-catenin/E-cadherin; format: cell-based; conditions: concentrations sufficient to disrupt β-catenin/Tcf PPI
[6] = system: β-catenin/APC PPI in HCT116 cells; assay: Co-IP in HCT116 cells, β-catenin/APC; format: cell-based; conditions: concentrations sufficient to disrupt β-catenin/Tcf PPI
TNBC MDA-MB-231 cells [7] = assay: Scratch wound healing assay; format: cell-based, human; conditions: 10 μM, 10% serum, mitomycin 10 μg/mL, 14 h
Method in brief: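 Wounds were scraped with a sterile 200 µL pipette tip into ~70–80% confluent MDA-MB-231 monolayers. Cells were kept in DMEM with 10% FBS plus 10 µg/mL mitomycin to block proliferation, with test compound or vehicle (0.2% DMSO). Wounds were imaged immediately and at 14 h. […] Mean ± SD, n=3.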

TNBC MDA-MB-231 cells [8] = assay: Matrigel invasion assay; format: cell-based, human; conditions: 10 μM, 24 h

COC(=O)[C@H](CCC(=O)O)NC(=O)[C@H](CC(=O)O)NC(=O)[C@H](Cc1ccc2ccccc2c1)NC(=O)Cc1cc2cc(Cl)ccc2[nH]1 [Compound 1]
activity in cell-based assays [1]: almost inactive

CCOC(=O)CC[C@H](NC(=O)[C@H](CC(=O)OCC)NC(=O)[C@H](Cc1ccc2ccccc2c1)NC(=O)c1cc2cc(OC)ccc2[nH]1)C(=O)OC [(Et)-15]
TOPFlash luciferase activity ([2]; concentration of up to 200 μM): did not inhibit

COC(=O)[C@H](CCC(=O)O)NC(=O)[C@H](CC(=O)O)NC(=O)[C@H](Cc1ccc2ccccc2c1)NC(=O)Cc1c[nH]c2cc(Cl)ccc12 [Compound 3]
inhibitory potency for β-catenin/Tcf PPI in words [3]: great loss of potency

NC(=O)CC[C@H](NC(=O)[C@H](Cc1nn[nH]n1)NC(=O)[C@H](Cc1ccc2ccccc2c1)NC(=O)c1cc2cc(Cl)ccc2[nH]1)C(=O)Nc1ccc(OC(F)(F)F)cc1 [Compound 55, (S)-2-((S)-2-((S)-2-(5-Chloro-1H-indole-2-carboxamido)-3-(naphthalen-2-yl)propanamido)-3-(2H-tetrazol-5-yl)propanamido)-N^1-(4-(trifluoromethoxy)phenyl)pentanediamide]
TOPFlash luciferase activity ([2]; different concentrations): suppressed the TOPFlash luciferase activities in dose-dependent manners

O=C(O)CC[C@H](NC(=O)[C@H](Cc1nn[nH]n1)NC(=O)[C@H](Cc1ccc2ccccc2c1)NC(=O)c1cc2cc(Cl)ccc2[nH]1)C(=O)Nc1ccc(OC(F)(F)F)cc1 [Compound 53, (S)-4-((S)-2-((S)-2-(5-Chloro-1H-indole-2-carboxamido)-3-(naphthalen-2-yl)propanamido)-3-(2H-tetrazol-5-yl)propanamido)-5-oxo-5-((4-(trifluoromethoxy)phenyl)amino)pentanoic Acid]
cell-bound concentration (SW480 cells): 0.17 nmol/million SW480 cells

CCOC(=O)CC[C@H](NC(=O)[C@H](Cc1nn[nH]n1)NC(=O)[C@H](Cc1ccc2ccccc2c1)NC(=O)c1cc2cc(Cl)ccc2[nH]1)C(=O)Nc1ccc(OC(F)(F)F)cc1 [Compound 56, Ethyl (S)-4-((S)-2-((S)-2-(5-Chloro-1H-indole-2-carboxamido)-3-(naphthalen-2-yl)propanamido)-3-(2H-tetrazol-5-yl)-propanamido)-5-oxo-5-((4-(trifluoromethoxy)phenyl)amino)-pentanoate]
TOPFlash luciferase activity ([2]; different concentrations): suppressed the TOPFlash luciferase activities in dose-dependent manners | inhibition of β-catenin/Tcf PPI (co-IP) [4]: dose-dependently inhibited | effect on β-catenin/E-cadherin PPI (co-IP) [5]: had no effect | effect on β-catenin/APC PPI (co-IP) [6]: had no effect | inhibition of TNBC cell migration (TNBC MDA-MB-231 cells [7]): effectively inhibit | inhibition of TNBC cell invasion (TNBC MDA-MB-231 cells [8]): effectively inhibit | cell-bound concentration (SW480 cells): 1.4 nmol/million SW480 cells | transformation into 53 (SW480 cells; 24 h incubation with SW480 cells in 5 mL DMEM with 10% FBS): did not transform into 53

COC(=O)[C@H](CCC(=O)O)NC(=O)[C@H](CC(=O)O)NC(=O)[C@H](Cc1ccc2ccccc2c1)NC(=O)c1cc2c(Cl)cc(Cl)cc2[nH]1 [Compound 19]
potency improvement over 9 [3]: ~ 3 fold

O=C(O)CC[C@H](NC(=O)[C@H](CC(=O)O)NC(=O)[C@H](Cc1ccc2ccccc2c1)NC(=O)c1cc2cc(Cl)ccc2[nH]1)C(=O)Nc1ccccc1 [Compound 21, (S)-4-((S)-3-Carboxy-2-((S)-2-(5-chloro-1H-indole-2-carboxamido)-3-(naphthalen-2-yl)propanamido)propanamido)-5-oxo-5-(phenylamino)pentanoic Acid]
potency improvement over 9 [3]: 3.4 fold

COC(=O)[C@H](CCC(=O)O)NC(=O)[C@H](CC(=O)O)NC(=O)[C@H](Cc1ccc2ccccc2c1)NC(=O)Cc1c[nH]c2ccc(Cl)cc12 [Compound 2]
inhibitory potency for β-catenin/Tcf PPI in words [3]: great loss of potency

Reference: paper PMC6931396 (Journal of medicinal chemistry, 2019)
